Molecules are shown by their SMILES. Activity calls are given as the source filed them.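 Rule for the calls, unless noted: active = Her2 level under about 52% in both replicate screens, with viability over 70% of control (limit read from the data); inconclusive = Her2 under the limit in one screen only, or viability under 70%; inactive = Her2 level above the set limit.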

Assay [1] in a line: Her2 expression decrease, cell viability multiplex – SKBR3 breast tumor cells, AlphaScreen, ATP viability, primary screen (AID 461).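 For Her2 level: lower value means less Her2 protein in the cells.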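 For viability: percent of carrier control wells set as 100% viability.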 The conditions noted are these: SKBR3 Her2 protein level, 18-24 h, measured here: SKBR3 viability, ATP luminescence, at 10 µM. On the technique in general: Bead proximity is the source of the signal in Alpha formats.
The target of assay [2] is Receptor tyrosine-protein kinase erbB-2 (Homo sapiens) (UniProt P04626). The assay is described as above. The conditions noted are these: 18-24 h, at 10 µM, stronger effect = lower value.
Receptor tyrosine-protein kinase erbB-2 (Homo sapiens), sequence (P04626 whole entry, looked up): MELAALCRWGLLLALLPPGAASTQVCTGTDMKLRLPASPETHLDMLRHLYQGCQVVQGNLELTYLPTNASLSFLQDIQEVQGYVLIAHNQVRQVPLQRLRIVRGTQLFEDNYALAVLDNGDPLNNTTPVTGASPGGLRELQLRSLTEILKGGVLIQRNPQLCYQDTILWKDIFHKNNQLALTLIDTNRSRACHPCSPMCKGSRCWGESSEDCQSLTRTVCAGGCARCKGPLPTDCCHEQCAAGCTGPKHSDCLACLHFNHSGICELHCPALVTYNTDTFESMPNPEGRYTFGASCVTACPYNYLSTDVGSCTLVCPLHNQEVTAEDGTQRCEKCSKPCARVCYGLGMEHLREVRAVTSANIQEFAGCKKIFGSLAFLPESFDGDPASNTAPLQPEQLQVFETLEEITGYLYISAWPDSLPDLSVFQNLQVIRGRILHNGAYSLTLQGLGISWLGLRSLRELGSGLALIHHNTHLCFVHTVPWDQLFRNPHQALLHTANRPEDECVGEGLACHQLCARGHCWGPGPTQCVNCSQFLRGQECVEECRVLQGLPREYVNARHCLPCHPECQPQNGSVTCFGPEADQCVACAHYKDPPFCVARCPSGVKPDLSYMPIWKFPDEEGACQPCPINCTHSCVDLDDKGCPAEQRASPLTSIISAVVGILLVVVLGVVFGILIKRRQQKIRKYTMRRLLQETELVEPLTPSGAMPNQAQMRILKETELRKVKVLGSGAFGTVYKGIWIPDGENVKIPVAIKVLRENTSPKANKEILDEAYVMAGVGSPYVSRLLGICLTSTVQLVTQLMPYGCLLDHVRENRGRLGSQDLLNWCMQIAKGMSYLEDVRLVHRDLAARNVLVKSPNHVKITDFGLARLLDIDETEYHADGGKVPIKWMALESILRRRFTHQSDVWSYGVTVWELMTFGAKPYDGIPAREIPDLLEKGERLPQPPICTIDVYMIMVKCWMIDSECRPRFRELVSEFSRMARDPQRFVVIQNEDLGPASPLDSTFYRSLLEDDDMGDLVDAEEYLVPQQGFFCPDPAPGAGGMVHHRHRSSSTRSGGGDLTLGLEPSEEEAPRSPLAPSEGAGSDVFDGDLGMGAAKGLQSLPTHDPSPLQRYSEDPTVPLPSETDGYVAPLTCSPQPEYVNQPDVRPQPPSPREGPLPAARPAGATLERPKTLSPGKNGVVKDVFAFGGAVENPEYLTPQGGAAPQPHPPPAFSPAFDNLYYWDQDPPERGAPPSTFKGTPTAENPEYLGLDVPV
Assay [3] is described as follows: reduced viability of SK-BR-3 breast cancer cells – cell-based, 24 h, human, pilot screen (AID 572;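 active = viability at or below 10% of carrier control in both of two separate runs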;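 note: compound exposure lasted between 18 and 24 h rather than exactly 24 h; 100% = carrier-treated control wells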). The following applies: SK-BR-3 viability, CellTiter-Glo luminescence, at 10 µM, stronger effect = lower value. A general note: In ATP-based viability assays light output follows the ATP content of the culture.
A short description of assay [4]: HUVEC growth inhibition – cell-based, human, primary screen (AID 575;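 active = viability at or below 30% in both replicate assays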;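 note: 100% = median of untreated cell wells with 0.1% DMSO on each plate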). The conditions noted are these: HUVEC proliferation, CellTiter-Glo luminescence, 72 h; at 10 µM; stronger effect = lower value. The gist of the method: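 Test system: HUVEC primary cells. Quantity: 1250 endothelial cells in each well. Dosing: single-point 10 µM, DMSO 0.1% final. Incubation: 72 h treatment at 37 °C. Measured by: CTG luminescence. Control set: DMSO cell controls and MePR drug controls. Plate: collagen-coated 384-well format.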

A short description of assay [5]: H69AR cell proliferation blockers – human, duplicate replicates, primary screen (AID 580;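 active = viability at or under a set limit in both replicates, limit being median viability minus 3 SD, cut at about 48% in these data, passing the limit was not always enough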;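 note: 100% = mean luminescence of untreated wells and 0% = no signal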). The following applies: H69AR lung tumor cells viability, ATP luminescence, 72 h; at 10 µM; stronger effect = lower value.
Assay [6] is described as follows: MRP1 drug-resistance reversers in H69AR cells – cell-based, doxorubicin co-treatment, pilot screen (AID 601;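 active = viability loss from added drug above about 55%, and viability with drug at most 40%, in both replicates, limit read from the data, passing the limit was not always enough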). The following applies: CellTiter-Glo, 72 h, at 10 µM; for differential viability (reversal): stronger effect = higher value.
The nature of assay [7]: yeast transport mutant growth inhibition pilot in 384-well plates, post-Golgi transport modulator project (AID 636; in the data active = inhibition above about 31%). The conditions noted are these: absorbance 615 nm, about 18 h, stronger effect = higher value.
A short description of assay [8]: growth suppression of yeast trafficking mutant, preliminary HTS, modulators of trafficking downstream of Golgi apparatus project, 1536-format plate, OD 615 nm (AID 637; in the data active = inhibition above about 30%). The following applies: yeast transport mutant growth, absorbance 615 nm, 18 h; stronger effect = higher value.
[9] abbreviates: H69AR cells + 2 uM doxorubicin, measured here: viability with 2 uM doxorubicin, stronger effect = lower value.
[10] abbreviates: H69AR cells, compound alone cytotoxicity.

`Cc1cnc(NC(=O)CSc2nc3ccccc3c(=O)[nH]2)s1`: the viability – broadly, a read-out of living cells in per cent, often relative to untreated cells – in assay [1] was 89.5%; in assay [3], 89.5% (inactive); in assay [4] it was 76.5% (inactive); in assay [5] it was 93.3% (inactive); in assay [6] (setting [9]), 82.5%; in assay [6] (setting [10]), 93.3%. Besides, in assay [2], the Her2 level is 93.5% (inactive). Besides, the differential viability (reversal) in assay [6] (H69AR cells + 2 uM doxorubicin) was 10.8% (inactive). Also, the inhibition (in general, the relative decrease from the control value, in per cent) in assay [7] is -3.07% (inactive); in assay [8], -6.19% (inactive).
As for `O=C1CC2CS(=O)(=O)CC2N1c1ccc(Oc2ccccc2)cc1` (stereo not given), the viability in assay [1] was 99%; in assay [3], 99% (inactive); in assay [4], 78.6% (inactive); in assay [5], 95.6% (inactive); in assay [6] (setting [9]), 98%; in assay [6] (setting [10]) it was 95.6%. Moreover, the Her2 level in assay [2] was 87% (inactive). Also, in assay [6] (H69AR cells + 2 uM doxorubicin), the differential viability (reversal) was -2.44% (inactive). Moreover, the inhibition was -5.47% (inactive) in assay [7] and 3.11% (inactive) in assay [8].
`COc1cccc(OC)c1C(=O)N1CCN(S(=O)(=O)c2ccc(C)cc2)CC1`: the viability in assay [1] is 103%; in assay [3] it was 103% (inactive); in assay [4], 87.2% (inactive); in assay [5] it was 91.4% (inactive); in assay [6] (setting [9]), 96.7%; in assay [6] (setting [10]), 91.4%. Also, in assay [2], the Her2 level was 108% (inactive). Besides, the differential viability (reversal) in assay [6] (H69AR cells + 2 uM doxorubicin) is -5.23% (inactive). The figures for the inhibition in assay [7] and in assay [8] were -7.2% (inactive) and -3.28% (inactive), respectively.
Consider `CCc1nc(C)c(-c2ccccc2)c(=O)[nH]1`, for which the viability in assay [1] was 102%; in assay [3], 102% (inactive); in assay [4] it was 81.8% (inactive); in assay [5], 113% (inactive); in assay [6] (setting [9]) it was 87.2%; in assay [6] (setting [10]) it was 113%. Also, the Her2 level in assay [2] is 120% (inactive). In addition, the differential viability (reversal) in assay [6] (H69AR cells + 2 uM doxorubicin) was 25.6% (inactive). Moreover, the inhibition is -3.2% (inactive) in assay [7] and -8.39% (inactive) in assay [8].
With `Cn1cc(CN2CCc3ccccc3C2)c2ccccc21`, the viability in assay [1] is 80.5%; in assay [3], 80.5% (inactive); in assay [4], 90.4% (inactive); in assay [5], 75.6% (inactive); in assay [6] (setting [9]), 84.1%; in assay [6] (setting [10]) it was 75.6%. The Her2 level in assay [2] is 82% (inactive). Moreover, the differential viability (reversal) in assay [6] (H69AR cells + 2 uM doxorubicin) is -8.43% (inactive). Moreover, the inhibition was -5.58% (inactive) in assay [7] and 3.93% (inactive) in assay [8].
Turning to `Cc1ccc2[nH]c3c(N4CCOCC4)ncnc3c2c1`, the viability in assay [1] is 116%; in assay [3], 116% (inactive); in assay [4], 76.3% (inactive); in assay [5] it was 85.5% (inactive); in assay [6] (setting [9]), 101%; in assay [6] (setting [10]), 85.5%. In addition, the Her2 level in assay [2] was 95% (inactive). The differential viability (reversal) in assay [6] (H69AR cells + 2 uM doxorubicin) was -15.7% (inactive). Besides, the inhibition in assay [7] is -3.68% (inactive); in assay [8], 8.2% (inactive).
Take `O=C(CN1CCC(NC(=O)c2ccc(F)cc2)CC1)NCc1ccccc1F`: the viability in assay [1] was 96.5%; in assay [3], 96.5% (inactive); in assay [4], 91.5% (inactive); in assay [5], 103% (inactive); in assay [6] (setting [9]), 100%; in assay [6] (setting [10]), 103%. In assay [2], the Her2 level was 98.5% (inactive). The differential viability (reversal) in assay [6] (H69AR cells + 2 uM doxorubicin) is 3.44% (inactive). For the same compound, the inhibition was -5.6% (inactive) in assay [7] and -0.63% (inactive) in assay [8].
Take `Cc1nc2ncnn2c(N2CCC(C(=O)NC3CCCC3)CC2)c1Cc1ccccc1`: the viability in assay [1] was 88%; in assay [3] it was 88% (inactive); in assay [4] it was 91.5% (inactive); in assay [5], 73.6% (inactive); in assay [6] (setting [9]), 35.8%; in assay [6] (setting [10]), 73.6%. For the same compound, the Her2 level in assay [2] was 95% (inactive). Moreover, the differential viability (reversal) in assay [6] (H69AR cells + 2 uM doxorubicin) is 37.8% (inactive). The inhibition in assay [7] is -5.48% (inactive); in assay [8] it was -4.76% (inactive).
For the compound `Cc1cc(NC(=O)CSc2nc3ccccc3n2CC(=O)N2CCCCC2)no1`, the viability in assay [1] was 78%; in assay [3], 78% (inactive); in assay [4], 103% (inactive); in assay [5], 86.2% (inactive); in assay [6] (setting [9]), 77.8%; in assay [6] (setting [10]) it was 86.2%. Moreover, the Her2 level in assay [2] is 70% (inactive). Also, the differential viability (reversal) in assay [6] (H69AR cells + 2 uM doxorubicin) was 8.37% (inactive). Moreover, the inhibition is -5.54% (inactive) in assay [7] and 3.61% (inactive) in assay [8].
Consider `CCN(CC)CCOC(=O)c1c(C)oc2ccc(O)cc12`, for which the viability in assay [1] was 102%; in assay [3] it was 102% (inactive); in assay [4], 89.7% (inactive); in assay [5], 95% (inactive); in assay [6] (setting [9]) it was 91.1%; in assay [6] (setting [10]) it was 95%. Besides, in assay [2], the Her2 level was 109% (inactive). For the same compound, in assay [6] (H69AR cells + 2 uM doxorubicin), the differential viability (reversal) was 3.9% (inactive). In addition, the inhibition was -0.53% (inactive) in assay [7] and -6.94% (inactive) in assay [8].
Turning to `CCCCN(c1ccccc1)S(=O)(=O)c1ccc2c(c1)CCN2C(=O)CCC(=O)O`, the viability in assay [1] is 116%; in assay [3], 116% (inactive); in assay [4], 93.8% (inactive); in assay [5] it was 91.9% (inactive); in assay [6] (setting [9]), 90%; in assay [6] (setting [10]), 91.9%. For the same compound, the Her2 level in assay [2] was 100% (inactive). The differential viability (reversal) in assay [6] (H69AR cells + 2 uM doxorubicin) was 1.98% (inactive). The inhibition in assay [7] is -1.58% (inactive); in assay [8], -6.73% (inactive).
Take `CC(C)Cn1c(CN(Cc2ccccc2)Cc2ccccc2)nc2c1c(=O)n(C)c(=O)n2C`: the viability in assay [1] is 85.5%; in assay [3], 85.5% (inactive); in assay [4], 54.8% (inactive); in assay [5] it was 90.1% (inactive); in assay [6] (setting [9]) it was 88.9%; in assay [6] (setting [10]), 90.1%. Further, the Her2 level in assay [2] is 86.5% (inactive). Also, the differential viability (reversal) in assay [6] (H69AR cells + 2 uM doxorubicin) was 1.2% (inactive). For the same compound, the figures for the inhibition in assay [7] and in assay [8] were -1.47% (inactive) and 3.93% (inactive), respectively.
In the case of `O=C(CN1C(=O)c2ccccc2C1=O)Nc1ccccc1C(=O)N1CCCC1`, the viability in assay [1] is 83%; in assay [3], 83% (inactive); in assay [4] it was 96% (inactive); in assay [5] it was 109% (inactive); in assay [6] (setting [9]), 89%; in assay [6] (setting [10]), 109%. The Her2 level in assay [2] was 90.5% (inactive). In assay [6] (H69AR cells + 2 uM doxorubicin), the differential viability (reversal) was 19.7% (inactive). The results for the inhibition in assay [7] and in assay [8] were -3.78% (inactive) and 1.59% (inactive), respectively.
In the case of `Cc1noc(COc2ccccc2OCC(O)CNC(C)(C)C)n1` (stereo not given), the viability in assay [1] is 101%; in assay [3], 101% (inactive); in assay [4] it was 103% (inactive); in assay [5], 97% (inactive); in assay [6] (setting [9]) it was 89.9%; in assay [6] (setting [10]), 97%. Further, the Her2 level in assay [2] is 89% (inactive). The differential viability (reversal) in assay [6] (H69AR cells + 2 uM doxorubicin) was 7.13% (inactive). Also, the inhibition in assay [7] is -5.21% (inactive); in assay [8], -9.37% (inactive).
As for `O=C(N1CCCCCC1)N1CCN(C(=O)N2CCOCC2)CC1`, the viability is 105% in assay [1]; 105% (inactive) in assay [3]; 94.9% (inactive) in assay [4]; 98.9% (inactive) in assay [5]; 93.7% in assay [6] (setting [9]); 98.9% in assay [6] (setting [10]). Also, the Her2 level in assay [2] was 104% (inactive). Moreover, in assay [6] (H69AR cells + 2 uM doxorubicin), the differential viability (reversal) is 5.18% (inactive). The inhibition in assay [7] is 0.92% (inactive); in assay [8] it was -8.55% (inactive).
Regarding `Cc1ccc(C(=O)N2CCN(C(=O)c3ccc(C)c(C)c3)C(C)C2)cc1C` (stereo not given), the viability is 84.5% in assay [1]; 84.5% (inactive) in assay [3]; 97.5% (inactive) in assay [4]; 82.2% (inactive) in assay [5]; 70% in assay [6] (setting [9]); 82.2% in assay [6] (setting [10]). Besides, the Her2 level in assay [2] is 81% (inactive). The differential viability (reversal) in assay [6] (H69AR cells + 2 uM doxorubicin) was 12.2% (inactive). Besides, the inhibition was -4.61% (inactive) in assay [7] and -1.67% (inactive) in assay [8].

(Values after PubChem BioAssay.)
